{"source": "ChEMBL document CHEMBL4229446", "about": "“Development of Novel Monoamine Oxidase-B (MAO-B) Inhibitors with Reduced Blood-Brain Barrier Permeability for the Potential Management of Noncentral Nervous System (CNS) Diseases” (J Med Chem, 2018)", "key": {"[1]": {"assay": "Apparent half-life of the terminal disposition phase in C57BL/6 mouse plasma at 23.4 mg/kg, iv administered as single dose measured 24 hrs by UPLC-MS/MS analysis", "format": "ADME, organism-based", "conditions": "read-out: t1/2 lambda z (converted)", "outline": "(§1)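 21 animals dosed at 0 min, 3 killed per time point (0, 5, 15, 30 min, 1, 4, 24 h). Plasma extracted by protein precipitation/phospholipid removal. Brain homogenized in 50 mM ammonium formate, then extracted in acidified organic solvent. Both quantified by UPLC-MS/MS (MRM), brain ng/g taken as ng/mL. Noncompartmental analysis. Kp = AUClast brain/plasma.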"}, "[2]": {"assay": "Apparent half-life of the terminal disposition phase in C57BL/6 mouse brain at 23.4 mg/kg, sc administered as single dose measured 24 hrs by UPLC-MS/MS analysis", "format": "ADME, organism-based", "conditions": "read-out: t1/2 lambda z (converted)", "outline": "(§2)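 15 animals dosed, 3 killed at each of 1, 2, 4, 6 and 24 h. Plasma and brain homogenate (ammonium formate, acidified organic extraction) assayed by UPLC-MS/MS, brain ng/g taken as ng/mL. Noncompartmental parameters exclude values above/below quantification limit or undetected. Kp = AUClast brain/plasma.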"}, "[3]": {"assay": "Ratio of AUClast in brain to plasma in C57BL/6 mouse at 23.4 mg/kg, sc administered as single dose measured 24 hrs by UPLC-MS/MS analysis", "format": "ADME, organism-based", "outline": "as §2"}, "[4]": {"assay": "Apparent half-life of the terminal disposition phase in C57BL/6 mouse brain at 23.4 mg/kg, iv administered as single dose measured 24 hrs by UPLC-MS/MS analysis", "format": "ADME, organism-based", "conditions": "read-out: t1/2 lambda z (converted)", "outline": "as §1"}, "[5]": {"assay": "Cmax in C57BL/6 mouse brain at 23.4 mg/kg, sc administered as single dose measured 24 hrs by UPLC-MS/MS analysis", "format": "ADME, organism-based", "parameters": "dose 23.4 mg/kg, route subcutaneous", "outline": "as §2"}, "[6]": {"assay": "Ratio of AUClast in brain to plasma in C57BL/6 mouse at 23.4 mg/kg, iv administered as single dose measured 24 hrs by UPLC-MS/MS analysis", "format": "ADME, organism-based", "outline": "as §1"}, "[7]": {"assay": "Apparent half-life of the terminal disposition phase in C57BL/6 mouse plasma at 23.4 mg/kg, sc administered as single dose measured 24 hrs by UPLC-MS/MS analysis", "format": "ADME, organism-based", "conditions": "read-out: t1/2 lambda z (converted)", "outline": "as §2"}, "[8]": {"assay": "AUClast in C57BL/6 mouse brain at 23.4 mg/kg, sc administered as single dose measured 24 hrs by UPLC-MS/MS analysis", "format": "ADME, organism-based", "parameters": "dose 23.4 mg/kg, time 0 - last, route subcutaneous", "outline": "as §2"}, "[9]": {"assay": "Ratio of AUClast in brain to plasma in C57BL/6 mouse at 23.4 mg/kg, po administered as single dose measured 24 hrs by UPLC-MS/MS analysis", "format": "ADME, organism-based", "outline": "as §2"}, "[10]": {"assay": "Tmax in C57BL/6 mouse plasma at 23.4 mg/kg, iv administered as single dose measured 24 hrs by UPLC-MS/MS analysis", "format": "ADME, organism-based", "outline": "as §1"}, "[11]": {"assay": "AUClast in C57BL/6 mouse brain at 23.4 mg/kg, po administered as single dose measured 24 hrs by UPLC-MS/MS analysis", "format": "ADME, organism-based", "parameters": "dose 23.4 mg/kg, route oral, time 0 - last", "outline": "as §2"}, "[12]": {"molecular_target": "T1, Amine oxidase [flavin-containing] B (Homo sapiens, UniProt P27338)", "T1 sequence (P27338 whole entry)": "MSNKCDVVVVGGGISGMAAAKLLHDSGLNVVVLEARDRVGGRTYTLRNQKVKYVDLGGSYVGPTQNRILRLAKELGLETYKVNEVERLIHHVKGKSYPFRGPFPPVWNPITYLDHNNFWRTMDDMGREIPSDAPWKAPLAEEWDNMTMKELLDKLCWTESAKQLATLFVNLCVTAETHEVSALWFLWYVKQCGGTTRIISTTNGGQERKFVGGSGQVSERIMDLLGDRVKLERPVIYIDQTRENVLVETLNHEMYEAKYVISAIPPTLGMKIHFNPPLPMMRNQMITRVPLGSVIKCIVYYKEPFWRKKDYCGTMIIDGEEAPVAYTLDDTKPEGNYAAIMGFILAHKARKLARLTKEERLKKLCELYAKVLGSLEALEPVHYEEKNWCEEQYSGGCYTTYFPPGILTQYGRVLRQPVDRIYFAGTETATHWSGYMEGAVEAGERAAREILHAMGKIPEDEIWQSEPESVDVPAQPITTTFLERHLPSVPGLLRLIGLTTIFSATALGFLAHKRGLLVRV", "assay": "Inhibition of human recombinant MAO-B expressed in baculovirus infected BTI-TN-5B1-4 insect cells using benzylamine as substrate preincubated for 1 hr followed by substrate addition and measured after 30 mins by resazurin dye-based fluorescence assay", "format": "cell-based"}, "[13]": {"assay": "Cmax in C57BL/6 mouse brain at 23.4 mg/kg, po administered as single dose measured 24 hrs by UPLC-MS/MS analysis", "format": "ADME, organism-based", "parameters": "dose 23.4 mg/kg, route oral", "outline": "as §2"}, "[14]": {"assay": "Tmax in C57BL/6 mouse plasma at 23.4 mg/kg, sc administered as single dose measured 24 hrs by UPLC-MS/MS analysis", "format": "ADME, organism-based", "outline": "as §2"}, "[15]": {"assay": "Ratio of AUClast in brain to plasma in C57BL/6 mouse at 24.5 mg/kg, sc administered as single dose measured 24 hrs by UPLC-MS/MS analysis", "format": "ADME, organism-based", "outline": "(§3)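 15 animals dosed, 3 sacrificed at each of 1, 2, 4, 6 and 24 h. Plasma and brain homogenate were extracted and quantified by UPLC-MS/MS. Parameters came from noncompartmental analysis. Values above or below the limit of quantification, or undetected, were omitted. Kp = AUClast brain/plasma.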"}, "[16]": {"assay": "AUClast in C57BL/6 mouse plasma at 24.5 mg/kg, po administered as single dose measured 24 hrs by UPLC-MS/MS analysis", "format": "ADME, organism-based", "parameters": "dose 24.5 mg/kg, route oral, time 0 - last", "outline": "as §3"}, "[17]": {"assay": "Tmax in C57BL/6 mouse plasma at 24.5 mg/kg, iv administered as single dose measured 24 hrs by UPLC-MS/MS analysis", "format": "ADME, organism-based", "outline": "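Plasma cleaned by protein precipitation with phospholipid removal, then UPLC-MS/MS in MRM mode. Tmax obtained by noncompartmental analysis.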"}, "[18]": {"assay": "Cmax in C57BL/6 mouse brain at 24.5 mg/kg, iv administered as single dose measured 24 hrs by UPLC-MS/MS analysis", "format": "ADME, organism-based", "parameters": "dose 24.5 mg/kg, route intravenous", "outline": "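21 animals dosed at 0 min, 3 sacrificed at each of 0, 5, 15, 30 min, 1, 4 and 24 h. Plasma was extracted by protein precipitation with phospholipid removal. Brain was weighed, bead-homogenised in 50 mM ammonium formate and extracted in acidified organic solvent. Quantified by UPLC-MS/MS (MRM). Brain ng/g taken as ng/mL. Parameters came from noncompartmental analysis. Kp = AUClast brain/plasma.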"}, "[19]": {"assay": "Ratio of AUClast in brain to plasma in C57BL/6 mouse at 24.5 mg/kg, po administered as single dose measured 24 hrs by UPLC-MS/MS analysis", "format": "ADME, organism-based", "outline": "as §3"}, "[20]": {"assay": "Apparent half-life of the terminal disposition phase in C57BL/6 mouse plasma at 24.5 mg/kg, po administered as single dose measured 24 hrs by UPLC-MS/MS analysis", "format": "ADME, organism-based", "conditions": "read-out: t1/2 lambda z (converted)", "outline": "as §3"}, "[21]": {"assay": "Cmax in C57BL/6 mouse plasma at 24.5 mg/kg, sc administered as single dose measured 24 hrs by UPLC-MS/MS analysis", "format": "ADME, organism-based", "parameters": "dose 24.5 mg/kg, route subcutaneous", "outline": "as §3"}, "[22]": {"assay": "Cmax in C57BL/6 mouse brain at 24.5 mg/kg, po administered as single dose measured 24 hrs by UPLC-MS/MS analysis", "format": "ADME, organism-based", "parameters": "dose 24.5 mg/kg, route oral", "outline": "as §3"}, "[23]": {"assay": "AUClast in C57BL/6 mouse plasma at 24.5 mg/kg, sc administered as single dose measured 24 hrs by UPLC-MS/MS analysis", "format": "ADME, organism-based", "parameters": "dose 24.5 mg/kg, time 0 - last, route subcutaneous", "outline": "as §3"}}, "data": [{"smiles": "CN(CC(=O)O)[C@H](CC#N)Cc1ccc(OCc2ccc(Cl)c(Cl)c2)cc1", "values": [{"measurement": "half-life", "setting": "[1]", "result": 44.4, "unit": "min"}, {"measurement": "half-life", "setting": "[2]", "result": 64.2, "unit": "min"}, {"measurement": "Kp at 24 h", "setting": "[3]", "result": 0.005}, {"measurement": "half-life", "setting": "[4]", "result": 39, "unit": "min"}, {"measurement": "Cmax", "setting": "[5]", "result": 91.3, "unit": "ng/mL"}, {"measurement": "Kp at 24 h", "setting": "[6]", "result": 0.004}, {"measurement": "half-life", "setting": "[7]", "result": 217, "unit": "min"}, {"measurement": "AUC(0-t) at 24 h", "setting": "[8]", "result": 176, "unit": "ng·h/mL"}, {"measurement": "Kp at 24 h", "setting": "[9]", "result": 0.002}, {"measurement": "Tmax", "setting": "[10]", "result": 5, "unit": "min"}, {"measurement": "AUC(0-t) at 24 h", "setting": "[11]", "result": 116, "unit": "ng·h/mL"}, {"measurement": "IC50", "setting": "[12]", "result": 206, "unit": "nM"}, {"measurement": "Cmax", "setting": "[13]", "result": 91.9, "unit": "ng/mL"}, {"measurement": "Tmax", "setting": "[14]", "result": 1, "unit": "h"}]}, {"smiles": "C[C@H](Cc1ccc(OCc2ccc(Br)c(Cl)c2)cc1)N(C)CC(=O)O", "values": [{"measurement": "Kp at 24 h", "setting": "[15]", "result": 0.19}, {"measurement": "AUC(0-t) at 24 h", "setting": "[16]", "result": 104, "unit": "µg·h/mL"}, {"measurement": "Tmax", "setting": "[17]", "result": 5, "unit": "min"}, {"measurement": "Cmax", "setting": "[18]", "result": 653, "unit": "ng/mL"}, {"measurement": "Kp at 24 h", "setting": "[19]", "result": 0.12}, {"measurement": "half-life", "setting": "[20]", "result": 215, "unit": "min"}, {"measurement": "Cmax", "setting": "[21]", "result": 7110, "unit": "ng/mL"}, {"measurement": "Cmax", "setting": "[22]", "result": 812, "unit": "ng/mL"}, {"measurement": "AUC(0-t) at 24 h", "setting": "[23]", "result": 66900, "unit": "ng·h/mL"}]}]}
